{
  "source": "ChEMBL document CHEMBL1155055",
  "about": "“Novel aminopeptidase N inhibitors derived from 1,3,4-thiadiazole scaffold” (Bioorg Med Chem, 2008)",
  "key": {"Aminopeptidase N": {"target": "T1, Aminopeptidase N (Sus scrofa, UniProt P15145)", "T1 sequence (P15145 whole entry)": "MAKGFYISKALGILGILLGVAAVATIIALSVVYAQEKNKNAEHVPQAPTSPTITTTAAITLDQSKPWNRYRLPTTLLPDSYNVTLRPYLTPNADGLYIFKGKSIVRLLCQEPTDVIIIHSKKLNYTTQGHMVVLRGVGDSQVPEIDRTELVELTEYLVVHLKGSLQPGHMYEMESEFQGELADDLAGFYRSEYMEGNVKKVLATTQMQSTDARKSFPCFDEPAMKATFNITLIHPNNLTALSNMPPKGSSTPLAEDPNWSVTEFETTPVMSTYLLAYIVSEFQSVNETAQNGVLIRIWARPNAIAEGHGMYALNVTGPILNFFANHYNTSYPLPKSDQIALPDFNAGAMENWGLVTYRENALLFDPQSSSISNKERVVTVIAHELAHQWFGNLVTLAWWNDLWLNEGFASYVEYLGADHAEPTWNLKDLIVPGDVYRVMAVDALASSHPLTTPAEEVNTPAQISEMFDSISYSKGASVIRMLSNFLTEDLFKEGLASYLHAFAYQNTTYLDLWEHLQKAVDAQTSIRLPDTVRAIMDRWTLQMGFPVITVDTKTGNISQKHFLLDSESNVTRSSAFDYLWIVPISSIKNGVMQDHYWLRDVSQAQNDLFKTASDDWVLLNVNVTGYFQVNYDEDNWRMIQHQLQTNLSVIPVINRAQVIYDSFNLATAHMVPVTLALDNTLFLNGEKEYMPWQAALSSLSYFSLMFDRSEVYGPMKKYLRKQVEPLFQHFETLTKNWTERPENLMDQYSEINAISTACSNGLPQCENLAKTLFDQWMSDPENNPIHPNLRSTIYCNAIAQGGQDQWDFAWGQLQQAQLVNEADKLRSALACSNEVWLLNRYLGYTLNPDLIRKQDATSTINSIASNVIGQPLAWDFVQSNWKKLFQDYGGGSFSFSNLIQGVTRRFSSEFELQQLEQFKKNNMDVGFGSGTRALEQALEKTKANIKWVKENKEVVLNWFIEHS", "assay": "Inhibition of pig kidney microsomes aminopeptidase N"}, "[1]": {"target": "72 kDa type IV collagenase (Homo sapiens, UniProt P08253)", "assay": "Inhibition of MMP2", "summary_of_the_method": "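Gelatinase (MMP-2), substrate and inhibitor in 50 mmol/L sodium borate pH 8.5, 30 min at 37 °C; then 0.03% TNBS added, further 20 min incubation; absorbance read at 450 nm.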"}},
  "note": "Calls of active or inactive are those of the source. No cut-off for these calls is given here.",
  "data": [
    {"smiles": "COc1ccc(/C=C/C(=O)N[C@H](C)C(=O)Nc2nnc(-c3ccc([N+](=O)[O-])cc3)s2)cc1", "values": [
      {"measurement": "IC50", "setting": "Aminopeptidase N", "value": 44.6, "unit": "µM"},
      {"measurement": "IC50", "setting": "[1]", "value": 297, "unit": "µM"}
    ]},
    {"smiles": "C[C@@H](NC(=O)/C=C/c1ccc(O)cc1)C(=O)Nc1nnc(-c2ccc([N+](=O)[O-])cc2)s1", "values": [
      {"measurement": "IC50", "setting": "Aminopeptidase N", "value": 54.1, "unit": "µM"},
      {"measurement": "Activity", "setting": "[1]", "value": "inactive"}
    ]},
    {"smiles": "COc1ccc(/C=C/C(=O)N[C@H](C)C(=O)Nc2nnc(-c3ccc(Br)cc3)s2)cc1", "values": [
      {"measurement": "IC50", "setting": "Aminopeptidase N", "value": 108, "unit": "µM"},
      {"measurement": "Activity", "setting": "[1]", "value": "inactive"}
    ]},
    {"smiles": "C[C@@H](NC(=O)/C=C/c1ccccc1)C(=O)Nc1nnc(-c2ccc(Br)cc2)s1", "values": [
      {"measurement": "IC50", "setting": "Aminopeptidase N", "value": 115, "unit": "µM"},
      {"measurement": "Activity", "setting": "[1]", "value": "inactive"}
    ]},
    {"smiles": "COc1ccc(-c2nnc(NC(=O)[C@@H](C)NC(=O)/C=C/c3ccc(O)cc3)s2)cc1", "values": [
      {"measurement": "IC50", "setting": "Aminopeptidase N", "value": 68.8, "unit": "µM"},
      {"measurement": "Activity", "setting": "[1]", "value": "inactive"}
    ]},
    {"smiles": "C[C@@H](NC(=O)/C=C/c1ccc(O)cc1)C(=O)Nc1nnc(-c2ccccc2)s1", "values": [
      {"measurement": "IC50", "setting": "Aminopeptidase N", "value": 124, "unit": "µM"},
      {"measurement": "Activity", "setting": "[1]", "value": "inactive"}
    ]},
    {"smiles": "COc1ccc(/C=C/C(=O)N[C@H](C)C(=O)Nc2nnc(-c3ccccc3)s2)cc1", "values": [
      {"measurement": "IC50", "setting": "Aminopeptidase N", "value": 131, "unit": "µM"},
      {"measurement": "Activity", "setting": "[1]", "value": "inactive"}
    ]},
    {"smiles": "COc1ccc(/C=C/C(=O)N[C@H](C)C(=O)Nc2nnc(-c3ccc(F)cc3)s2)cc1", "values": [
      {"measurement": "IC50", "setting": "Aminopeptidase N", "value": 90.7, "unit": "µM"},
      {"measurement": "Activity", "setting": "[1]", "value": "inactive"}
    ]},
    {"smiles": "COc1ccc(-c2nnc(NC(=O)[C@@H](C)NC(=O)/C=C/c3ccccc3)s2)cc1", "values": [
      {"measurement": "IC50", "setting": "Aminopeptidase N", "value": 31.4, "unit": "µM"},
      {"measurement": "Activity", "setting": "[1]", "value": "inactive"}
    ]},
    {"smiles": "COc1ccc(/C=C/C(=O)N[C@H](C)C(=O)Nc2nnc(-c3ccc(C)cc3)s2)cc1", "values": [
      {"measurement": "IC50", "setting": "Aminopeptidase N", "value": 141, "unit": "µM"},
      {"measurement": "Activity", "setting": "[1]", "value": "inactive"}
    ]},
    {"smiles": "C[C@@H](NC(=O)/C=C/c1ccccc1)C(=O)Nc1nnc(-c2ccc(Cl)cc2)s1", "values": [
      {"measurement": "IC50", "setting": "Aminopeptidase N", "value": 153, "unit": "µM"},
      {"measurement": "Activity", "setting": "[1]", "value": "inactive"}
    ]},
    {"smiles": "C[C@@H](NC(=O)/C=C/c1ccccc1)C(=O)Nc1nnc(-c2ccccc2)s1", "values": [
      {"measurement": "IC50", "setting": "Aminopeptidase N", "value": 216, "unit": "µM"},
      {"measurement": "Activity", "setting": "[1]", "value": "inactive"}
    ]},
    {"smiles": "Cc1ccc(-c2nnc(NC(=O)[C@@H](C)NC(=O)/C=C/c3ccccc3)s2)cc1", "values": [
      {"measurement": "IC50", "setting": "Aminopeptidase N", "value": 206, "unit": "µM"},
      {"measurement": "Activity", "setting": "[1]", "value": "inactive"}
    ]},
    {"smiles": "COc1ccc(/C=C/C(=O)N[C@H](C)C(=O)Nc2nnc(-c3ccc(OC)cc3)s2)cc1", "values": [
      {"measurement": "IC50", "setting": "Aminopeptidase N", "value": 78.5, "unit": "µM"},
      {"measurement": "Activity", "setting": "[1]", "value": "inactive"}
    ]},
    {"smiles": "C[C@@H](NC(=O)/C=C/c1ccc(O)cc1)C(=O)Nc1nnc(-c2ccc(Br)cc2)s1", "values": [
      {"measurement": "IC50", "setting": "Aminopeptidase N", "value": 35.3, "unit": "µM"},
      {"measurement": "Activity", "setting": "[1]", "value": "inactive"}
    ]},
    {"smiles": "CC(C)C[C@H](NC(=O)[C@@H](O)[C@H](N)Cc1ccccc1)C(=O)O", "note": "[UBENIMEX]", "values": [
      {"measurement": "IC50", "setting": "[1]", "value": 9.5, "unit": "µM"}
    ]},
    {"smiles": "C[C@@H](NC(=O)/C=C/c1ccc(O)cc1)C(=O)Nc1nnc(-c2ccc(Cl)cc2)s1", "values": [
      {"measurement": "IC50", "setting": "Aminopeptidase N", "value": 105, "unit": "µM"},
      {"measurement": "Activity", "setting": "[1]", "value": "inactive"}
    ]},
    {"smiles": "C[C@@H](NC(=O)/C=C/c1ccc(O)cc1)C(=O)Nc1nnc(-c2ccc(F)cc2)s1", "values": [
      {"measurement": "IC50", "setting": "Aminopeptidase N", "value": 115, "unit": "µM"},
      {"measurement": "Activity", "setting": "[1]", "value": "inactive"}
    ]},
    {"smiles": "COc1ccc(/C=C/C(=O)N[C@H](C)C(=O)Nc2nnc(-c3ccc(Cl)cc3)s2)cc1", "values": [
      {"measurement": "IC50", "setting": "Aminopeptidase N", "value": 135, "unit": "µM"},
      {"measurement": "Activity", "setting": "[1]", "value": "inactive"}
    ]},
    {"smiles": "Cc1ccc(-c2nnc(NC(=O)[C@@H](C)NC(=O)/C=C/c3ccc(O)cc3)s2)cc1", "values": [
      {"measurement": "IC50", "setting": "Aminopeptidase N", "value": 127, "unit": "µM"},
      {"measurement": "Activity", "setting": "[1]", "value": "inactive"}
    ]},
    {"smiles": "C[C@@H](NC(=O)/C=C/c1ccccc1)C(=O)Nc1nnc(-c2ccc([N+](=O)[O-])cc2)s1", "values": [
      {"measurement": "IC50", "setting": "Aminopeptidase N", "value": 84.7, "unit": "µM"},
      {"measurement": "Activity", "setting": "[1]", "value": "inactive"}
    ]},
    {"smiles": "C[C@@H](NC(=O)/C=C/c1ccccc1)C(=O)Nc1nnc(-c2ccc(F)cc2)s1", "values": [
      {"measurement": "IC50", "setting": "Aminopeptidase N", "value": 183, "unit": "µM"},
      {"measurement": "Activity", "setting": "[1]", "value": "inactive"}
    ]}
  ]
}
